Screening results (PubChem)
RGS4 block: RGS4 inhibitors, primary screen, cell-based, HEK293 M3R inducible RGS4, calcium flux; Regulator of G-protein signaling 4 (Homo sapiens), P49798; Fluo-4 calcium flux; stronger effect = higher value; triggered by carbachol at its EC20; B-score at 10 µM; hit rate 0.45% among 310,000;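 active = B-score, a plate-corrected calcium signal, over three deviations above library mean, with baseline fluorescence within five deviations of library mean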;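 note: RGS4 expression induced by doxycycline in cells with stable M3 receptor; B-score is computed from the integrated fluorescence ratio over baseline after carbachol; higher B-score means a larger calcium signal and so more RGS4 inhibition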
Target sequence (P49798 whole entry, looked up): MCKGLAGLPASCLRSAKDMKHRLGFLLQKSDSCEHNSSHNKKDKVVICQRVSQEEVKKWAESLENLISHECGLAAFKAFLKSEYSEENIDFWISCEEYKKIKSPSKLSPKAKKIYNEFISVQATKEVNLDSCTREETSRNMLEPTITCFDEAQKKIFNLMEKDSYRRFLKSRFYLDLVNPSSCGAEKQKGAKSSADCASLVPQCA
RGS4 act: RGS4 potentiators or activators, primary screen, cell-based, HEK293 M3R inducible RGS4, calcium flux; hit rate 0.92% among 310,000; B-score at 10 µM; carbachol calcium flux Fluo4; stronger effect = lower value;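 active = B-score of the integrated calcium signal more than 4 SD below the library mean, with starting fluorescence not abnormally high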;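 note: negative B-score means reduced calcium response which marks RGS4 activation or potentiation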
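test system = M3R-expressing HEK293 line, RGS4 induced by doxycycline | probe or stimulus = carbachol at ECmax as muscarinic agonist stimulus | timing = dye loading 30 min 37 °C, buffer rest 30 min RT | signal = calcium dye Fluo4 fluorescence | evaluation = B score from integrated fluorescence ratio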
MrgX1 ag: agonists of human MrgX1 receptor, primary screen, HEK293 cells, Fluo-4 calcium flux; Fluo-4 calcium fluorescence, agonist mode; stronger effect = higher value; B-score at 10 µM; hit rate 0.44% among 310,000; AID 588627, 2011;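 active = calcium response B-score plate-corrected fluorescence ratio at least 3 library SD, with starting fluorescence B-score inside 5 SD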
Target sequence (Q96LB2 whole entry, looked up): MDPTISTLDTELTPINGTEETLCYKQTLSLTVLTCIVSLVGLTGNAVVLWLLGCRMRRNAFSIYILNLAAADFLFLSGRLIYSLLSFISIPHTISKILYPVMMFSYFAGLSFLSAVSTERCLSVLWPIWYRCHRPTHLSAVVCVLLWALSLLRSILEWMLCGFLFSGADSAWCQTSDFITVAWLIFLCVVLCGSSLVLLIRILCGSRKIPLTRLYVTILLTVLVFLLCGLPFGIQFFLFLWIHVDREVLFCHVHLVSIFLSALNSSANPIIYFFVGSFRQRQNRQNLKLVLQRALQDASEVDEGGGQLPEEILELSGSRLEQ
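times = overnight plating, then 30 min 37 °C plus 30 min room-temperature dye loading | assay system = stable human MrgX1 HEK293 cell line | input = fifteen thousand cells per well | signal = kinetic calcium dye fluorescence, Fluo-4 NW | dosing = compound delivered in addition one of three | read-out = B-scored fluorescence response ratio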
MrgX1 antagonist: antagonists of human MrgX1 receptor, primary screen, HEK293 cells, Fluo-4 calcium flux; Mas-related G-protein coupled receptor member X1 (Homo sapiens), Q96LB2; BAM8-22 antagonism; stronger effect = lower value; hit rate 1.3% among 310,000; B-score at 10 µM;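 active = calcium-response B-score plate-corrected more than 3 library SD below zero, starting fluorescence within 5 deviations, no agonist response on first addition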;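 note: peak minus trough fluorescence over baseline after final BAM8-22 challenge near maximal dose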
MrgX1 allo act: positive allosteric modulators of MrgX1, primary screen, HEK293 cells, Fluo-4 calcium flux; FDSS; stronger effect = higher value; B-score at 10 µM; hit rate 0.63% among 310,000; AID 588675, 2011;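 active = plate-corrected calcium response at least 3 library SD above typical, normal starting fluorescence, not activating the receptor alone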;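 note: compound read alongside a low EC10 to EC30 dose of BAM8-22 agonist; peak minus trough fluorescence over baseline measured at the second addition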
Active calls of the source: *; i = inactive; . = no result given. Sampled rows, rich in hits. Any-hit rate of the full collection: about 3.5%.

SMILES	RGS4 block	RGS4 act	MrgX1 ag	MrgX1 antagonist	MrgX1 allo act
CC(C)(C)[C@H]1C=C(C(=O)N2CCN(Cc3ccccc3)CC2)O[C@@H](OCc2ccc(CO)cc2)C1	i	i	i	i	7.4*
O=C(CN1CCCCC1)N1N=C(c2cccs2)CC1c1cccs1 (centres undefined)	i	-8*	i	i	i
CCN1CCC2(CC1)N=C(c1ccc(F)cc1)C(=S)N2	i	-7.4*	i	i	i
CC(/C=N/NC(=O)CCn1nnc2ccccc21)=C\c1ccccc1	i	i	i	-7.7*	i
O=C(C[n+]1cccc(Br)c1)c1ccc(-c2ccccc2)cc1	i	-7*	i	i	i
Cc1csc(N/N=C/c2c(F)cccc2Cl)n1	i	i	i	i	9.8*
COc1ccc(/C=N/Nc2nc(C)cc(-c3ccccc3)n2)cc1OC	i	-7.3*	i	i	i
COc1cccc(-c2nc(CS(=O)(=O)CC(=O)NC3CCCCC3C)c(C)o2)c1 (centres undefined)	i	i	i	i	i
CN1/C(=C\C=Nc2ccc3ccccc3c2)C(C)(C)c2ccccc21	.	.	83*	i	i
O=C1CCC(/C=C/c2ccccc2)=NN1Cc1ccccc1	i	i	i	i	10*
Cc1cc(C(=O)Nc2c(C)nn(Cc3ccc(F)cc3)c2C)on1	i	i	i	-4.9*	i
Fc1ccccc1COc1ccc(Br)cc1CNCc1ccncc1	i	-9.6*	i	i	i
Cc1ccc[n+](CC(=O)c2cc3ccccc3oc2=O)c1	i	-9.9*	i	i	i
COc1cc(/C=C2/C(=N)N3N=C(CC(=O)N4CCOCC4)SC3=NC2=O)ccc1OCc1ccc(F)cc1	i	i	i	i	16*
CCN(CC)c1ccc(/C=C2\C(=O)N(c3nnc(C)c(=O)[nH]3)N=C2C)cc1	i	i	42*	i	i
CC(NC(=O)c1cc(S(=O)(=O)N2CCOCC2)cn1C)c1ccccc1 (centres undefined)	i	i	i	i	i
CS(=O)(=O)c1ccc2c(c1)sc1nc(=O)c(/C=C3/C=CC(=O)C(O)=C3)c(N)n12	i	i	i	i	28*
COc1cc(CNC(C)(C)C)cc(Br)c1OCc1cccs1	i	i	i	-6.1*	i
CC1CCCC(C)N1CC(O)COCc1ccccc1 (centres undefined)	i	i	i	i	i
O=c1cc(N2CCCCC2)c(-c2ccccc2)nn1Cc1c(Cl)cccc1Cl	i	-7.1*	i	i	i
CCOC(=O)c1cnn(-c2cccc(Cl)c2)c1N	i	i	i	i	i
CS(=O)(=O)c1nsc2nc(=O)c(/C=C3\C=Nc4ccccc43)c(N)n12	i	i	i	i	i
Cc1ccc2nc(/C(C#N)=C/c3ccc(O)c(O)c3)[nH]c2c1	i	i	35*	i	i
COc1cccc(/C=N/Nc2nc3ccccc3n3cnnc23)c1O	i	-7.1*	i	i	i
O=C(COc1ccc(Cl)cc1)Nc1ccc2c(c1)C(=O)NC2=O	i	i	i	i	i
SMILES	RGS4 block	RGS4 act	MrgX1 ag	MrgX1 antagonist	MrgX1 allo act
O=C(O)COc1ccccc1/C=N/NC(=O)CSc1nnc(SCc2cccc3ccccc23)s1	i	i	i	i	i
COc1cc(NC(=O)c2cc3ccccc3cc2O)c(OC)cc1Cl	i	i	i	i	i
Cc1nn(CC(=O)Nc2ccc(C(C)C)cc2)c(C)c1[N+](=O)[O-]	i	i	i	-7.1*	i
CC(C)n1nc(C(=O)Nc2ccccc2N2CCOCC2)c2ccccc2c1=O	i	i	i	i	i
COc1cc(-c2nc(C(=O)NCC3CCCO3)cc3c2[nH]c2ccccc23)cc(OC)c1OC (centres undefined)	i	i	i	i	i
CCCCN(C(=O)COC(=O)COc1c(C)cc(C)cc1C)c1c(N)n(CCC)c(=O)[nH]c1=O	i	i	i	-8.2*	i
CN(C)Cc1c(C(=O)N/N=C/C2CC=CCC2)nnn1-c1nonc1N (centres undefined)	i	i	i	i	i
N#CCCS(=O)(=O)c1nnnn1-c1ccccc1	.	.	42*	i	i
FC(F)Sc1ccc(NC(=S)NCC2CCCCC2)cc1	i	i	i	-5.1*	i
COc1cccc(CNc2ncc(Br)cc2Br)c1O	i	i	i	i	i
O=S(=O)(Nc1c(S(=O)(=O)c2ccccc2)c2nc3ccccc3nc2n1C1CCCCC1)c1ccccc1	i	-10*	i	i	i
Cc1ccc(C(=O)OCC(=O)Nc2sc3c(c2C#N)CCCC3)cc1NC(=O)c1ccco1	i	-7.5*	i	i	i
O=c1cc(-c2ccccc2Cl)oc2c(NS(=O)(=O)c3cc(Cl)cc(Cl)c3O)ccc(O)c12	i	i	40*	i	i
O=C(/C=C/c1cccs1)NC(=S)NNC(=O)c1ccccc1O	i	i	63*	i	i
CC1=C(C#N)C(c2ccoc2)C(C(=O)OCc2ccccc2)=C(N)S1 (centres undefined)	i	i	i	i	i
CN1CCN(C(=S)NC(=O)c2ccc(Br)cc2)CC1	i	i	i	i	i
Fc1ccc2c(c1)Sc1ccc(Cl)cc1CC2N1CCN(CCC2OCCO2)CC1 (centres undefined)	i	-7.3*	i	i	i
CCCC(=O)Nc1cc2c3c(c1)C(C)C(=O)N3CCC2 (centres undefined)	i	i	i	i	i
O=C(CCNC(=O)c1ccc(Cl)cc1)Nc1ccccc1N1CCCCC1	i	i	i	i	i
Cc1ccc(/C=C2/C(=N)N3N=C(CC(=O)N4CCCC4)SC3=NC2=O)cc1	i	i	i	i	i
CCOC(=O)c1c(-c2ccccc2)oc2cc(CN(C)C)c(O)c(CN(C)C)c12	i	i	i	i	i
